The values below come from ChEMBL document CHEMBL3621120, “Discovery of ((4-(5-(Cyclopropylcarbamoyl)-2-methylphenylamino)-5-methylpyrrolo[1,2-f][1,2,4]triazine-6-carbonyl)(propyl)carbamoyloxy)methyl-2-(4-(phosphonooxy)phenyl)acetate (BMS-751324), a Clinical Prodrug of p38α MAP Kinase Inhibitor” (J Med Chem, 2015).

The structures appear in SMILES notation. Converted amounts (≈) assume the structure as drawn.

By half-life is commonly meant how long it takes for the measured level to halve. As usually defined, the solubility is the concentration that dissolves in the medium under given conditions. A word on the AUC: it is concentration integrated over time. By Cmax is commonly meant the maximum level reached in the sampled fluid or tissue. The inhibition in vivo is the share of the control response that was lost under treatment.

Series [1] is described as follows: Stability in pH 7.4 solution assessed as half-life at 37 degC. Type of series: physicochemical.
Series [2] in a line: Solubility of the compound in pH 1.2 solution at room temperature. Type of series: physicochemical.
For series [3], the system named is Rattus norvegicus. Put plainly: AUC in Sprague-Dawley rat assessed as plasma BMS-582949 level at 1 mg/kg, po dose equivalent to BMS-582949 after 24 hrs by LC/MS/MS method. Also on record: time < 24 hr, dose 1 mg/kg, route oral. The settings on record: in vivo. Type of series: ADME, organism-based.
For series [4], the system named is Rattus norvegicus. The experiment in a line: AUC in Sprague-Dawley rat assessed as plasma BMS-582949 level at 100 mg/kg, po dose equivalent to BMS-582949 after 24 hrs by LC/MS/MS method. Details: time < 24 hr, dose 100 mg/kg, route oral. To be noted: in vivo. It is filed as ADME, organism-based.
Series [5] has as its system Rattus norvegicus. The experiment in a line: Bioavailability in Sprague-Dawley rat assessed as plasma BMS-582949 level at 10 mg/kg, po dose equivalent to BMS-582949 after 24 hrs by LC/MS/MS method. Type of series: ADME, organism-based. To be noted: in vivo.
A further series relates to Cynomolgus monkey. Put plainly: Cmax in cynomolgus monkey assessed as plasma BMS-582949 level at 30 mg/kg, po dose equivalent to BMS-582949 after 24 hrs by LC/MS/MS method. Also on record: dose 30 mg/kg, route oral. To be noted: in vivo. It is filed as ADME, organism-based, Macaca fascicularis. The method, boiled down:
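Three overnight-fasted male cynomolgus monkeys (4.2-5.2 kg) given prodrug by oral gavage at 10 or 30 mg/kg, 5 mL/kg methocel suspension, one-week washout between doses. Femoral artery blood pre-dose and 0.25-24 h post-dose; plasma (centrifuged 4 °C) stored -20 °C and analysed by LC/MS/MS for parent.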

Series [6] concerns Rattus norvegicus. Put plainly: Inhibition of paw swelling in Lewis rat adjuvant arthritis model assessed as reduction in hind paw volume at 1 mg/kg, po bid dose equivalent to BMS-582949 beginning on day 11 post adjuvant challenge by volume displacement plethysmometry method relative to control. Type of series: functional. To be noted: 264 h. The method, boiled down: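 Male Lewis rats given complete Freund's adjuvant on day 1; from day 11 compounds dosed orally BID in 0.5 mL vehicle (prodrug as aqueous suspension in 0.75% Methocel, 0.1% Tween 80; parent in PEG 300). Paw volume measured 3 times per week for rest of study; paw swelling inhibition reported.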

Series [7] deals with T1, Alkaline phosphatase, placental type (Homo sapiens, UniProt P05187). Put plainly: Stability assessed as human placental ALP-mediated drug degradation by measuring compound remaining level in pH 7.5 tris buffer at 10 uM incubated for 0.25 hrs by LC/MS/MS method. Type of series: ADME. To be noted: read-out: Stability. The method, boiled down:
(§1)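 Human placental alkaline phosphatase (1 unit/mL) incubated with compound at 10 µM in 89 mM tris buffer, pH 7.5, 37 °C; reactions in triplicate started by compound addition, sampled at 0, 15, 30, 60 min. For inhibition, HALT phosphatase inhibitor cocktail (100x dilution) added before compound. Samples quenched into EDTA, acetonitrile added, centrifuged, remaining compound measured by LC/MS/MS.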

For series [8], the target named is T1, Alkaline phosphatase, placental type. The experiment in a line: Stability assessed as human placental ALP-mediated drug degradation by measuring compound remaining level in pH 7.5 tris buffer at 10 uM incubated for 1 hr by LC/MS/MS method. It is filed as ADME. To be noted: read-out: Stability. An outline of the steps: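 Human placental ALP at 1 unit/mL, test compound at 10 µM in 89 mM tris pH 7.5, 37 °C. Run in triplicate, started by adding compound. Aliquots taken at 0, 15, 30 and 60 min and quenched into 10 mM EDTA plus acetonitrile. After centrifugation at 4 °C, percent remaining measured by LC/MS/MS.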

For series [9] the target is unchanged. The experiment in a line: Stability assessed as human placental ALP-mediated drug degradation by measuring compound remaining level in pH 7.5 tris buffer at 10 uM incubated for 0.25 hrs in presence of HALT phosphatase inhibitor cocktail by LC/MS/MS method. The settings on record: pH 7.5, with HALT phosphatase inhibitor cocktail, read-out: Stability. It is filed as ADME. The method, boiled down: as §1

The target is the same in series [10]. The experiment in a line: Stability assessed as human placental ALP-mediated drug degradation by measuring compound remaining level in pH 7.5 tris buffer at 10 uM incubated for 1 hr in presence of HALT phosphatase inhibitor cocktail by LC/MS/MS method. Type of series: ADME. To be noted: pH 7.5, with HALT phosphatase inhibitor cocktail. The method, boiled down: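 Human placental ALP (1 unit/mL) with HALT phosphatase inhibitor cocktail at 100x dilution, added before the test compound (10 µM). Buffer 89 mM tris pH 7.5, 37 °C, triplicate. Sampled at 0, 15, 30 and 60 min, quenched with EDTA and acetonitrile, centrifuged, and percent remaining determined by LC/MS/MS.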

T1 sequence (P05187 whole entry): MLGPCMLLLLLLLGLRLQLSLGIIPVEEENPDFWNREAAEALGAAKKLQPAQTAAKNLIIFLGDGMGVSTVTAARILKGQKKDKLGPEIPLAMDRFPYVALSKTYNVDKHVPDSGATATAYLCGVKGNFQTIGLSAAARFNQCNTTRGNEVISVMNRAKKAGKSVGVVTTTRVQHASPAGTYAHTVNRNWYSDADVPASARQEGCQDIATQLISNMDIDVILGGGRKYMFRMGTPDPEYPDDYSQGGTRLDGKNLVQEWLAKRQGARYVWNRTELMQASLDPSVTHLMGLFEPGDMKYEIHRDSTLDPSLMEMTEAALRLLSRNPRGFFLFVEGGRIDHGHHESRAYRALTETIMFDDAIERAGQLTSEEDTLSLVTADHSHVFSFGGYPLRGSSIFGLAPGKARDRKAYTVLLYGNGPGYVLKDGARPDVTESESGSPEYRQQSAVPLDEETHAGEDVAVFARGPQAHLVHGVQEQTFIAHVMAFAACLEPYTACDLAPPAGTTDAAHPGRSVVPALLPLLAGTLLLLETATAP

On to `CCCN(C(=O)OCOC(=O)Cc1ccc(OP(=O)(O)O)cc1)C(=O)c1cn2ncnc(Nc3cc(C(=O)NC4CC4)ccc3C)c2c1C`, for which the half-life in series [1] is 37 h. The solubility in [2] stood at 100 µg/mL (≈ 144 µM). The exposure (AUC) with Rattus norvegicus [3] was found to be 3.1 µM·h; in the series on Rattus norvegicus [4], 875 µM·h. The F in the series on Rattus norvegicus [5] was determined as 103%. Further, the Cmax with Cynomolgus monkey was 29 µM. In addition, the inhibition in vivo at 1 mg/kg in the series with Rattus norvegicus [6] is 39%. For the same compound, the remaining at 0.25 h, 10 µM in series [7] turned out to be 12.5%; in series [9], 100%. Further, the remaining at 1 h, 10 µM in series [8] was determined as 10.9%; in [10], 64.5%.
